# Assay outcomes from PubChem.
# PvdQ inh: P. aeruginosa PvdQ acylase inhibitors, primary screen, biochemical, fluorescence, plate reader and imaging, single point; hit rate 0.063% among 340,000; inhibition, % at 10 µM; PvdQ acylase [Pseudomonas aeruginosa LESB58]; purified PvdQ acylase; in the data active = inhibition above about 30%, passing the limit was not always enough; inconclusive = no clear call, values can overlap the other calls;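 note: 0% = vehicle neutral wells and 100% = reference inhibitor wells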
# XiGFP reactiv: activators of inactive X chromosome reactivation, primary screen, imaging, XiGFP fibroblasts, GFP high-content imaging, set 2; XiGFP mouse fibroblasts, % GFP-positive cells imaging, 3 d; cells co-treated with 5-aza-dC sensitizer; scaled so ellipticine positive control = 100%; activation, % at 7.58 µM; hit rate 0.055% among 360,000; AID 743238, 2013;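 active = mean normalized replicate activation at least 10% and every replicate at or above 10%; inconclusive = only one of the two criteria met; inactive = mean below 10% and not all replicates reach 10%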;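 note: 0% = median of on-plate neutral control wells and 100% = ellipticine 6 µM median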
#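 Assay system: SV40-immortalized XiGFP fibroblast cells, line 68-5-11; buffer or medium: DMEM plus 5-aza-dC sensitizer; compound: one concentration, pinned; timing: compounds 3 days, fix/stain 15 min at room temperature; benchmarks: positive control ellipticine, 6 µM final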
# SR-BI DiI inh: inhibitors of SR-BI mediated HDL lipid uptake, primary screen, ldlA[mSR-BI] cells, fluorescence, single point | Scavenger receptor class B member 1 (Mus musculus), Q61009 | ldlA[mSR-BI] CHO cells, DiI-HDL uptake fluorescence, 3 h | inhibition, % at 12.5 µM | hit rate 0.96% among 320,000 | AID 488896, 2010;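 active = mean replicate inhibition of at least 70% and a set share of replicates each scoring 70 or more; inconclusive = meets just one of the two criteria; inactive = fails both criteria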;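 note: 0% = median of neutral control wells and 100% = median of positive control wells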
# rRNA inh HTS: reduced GFP signal of wild-type E. coli, primary screen, bacterial rRNA inhibitor project, GFP/RFP fluorescence, OD600, single point; GFP signal change (wild-type ribosome), % (test concentration not listed); AID 720706, 2013; E. coli WT GFP vs humanized-ribosome RFP mutants, 24 h; hits give low values; DMSO median 0, no signal -100; hit rate 1.6% among 350,000;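 active = significant combined selectivity score with lowered wild-type GFP, culture density cut under 30%, mutant RFP and density less affected; inactive = any of these conditions unmet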
# SR-BI uptake up: activators of SR-BI mediated DiI-HDL uptake, primary screen, ldlA[mSR-BI] CHO cells, DiI fluorescence; hit rate 0.096% among 320,000; 3 h; 100 = double the neutral-control signal; activation, % at 12.5 µM;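 active = mean replicate activation of at least 60% and every replicate at or above 60%; inconclusive = mean or all-replicate condition met, but not both; inactive = mean below 60% and not all replicates reaching 60%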;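 note: 0% = median plate neutral-control signal and 100% = twice that signal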
#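 Test system: SR-BI-overexpressing, LDLR-lacking CHO cells. Measured by: DiI fluorescence, bottom read. Medium: Ham's F12 with 0.5% BSA, HEPES 25 mM, pH 7.4. Timing: 3 h uptake period with compound, 37 °C.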
# dFosB activator: activators of delta FosB homodimer, primary screen, biochemical, fluorescence polarization, TAMRA-CDK5 oligo, single point. AID 493131, 2011. Protein FosB (Mus musculus), P13346. activation, % at 25 µM. hit rate 0.99% among 340,000. purified delta FosB; percent of positive-control signal above neutral wells;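 active = mean activation above about 17%, with every replicate also reaching it, limit read from the data, passing the limit was not always enough; inconclusive = only one of the two conditions met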
# Target sequence (P13346 whole entry, looked up): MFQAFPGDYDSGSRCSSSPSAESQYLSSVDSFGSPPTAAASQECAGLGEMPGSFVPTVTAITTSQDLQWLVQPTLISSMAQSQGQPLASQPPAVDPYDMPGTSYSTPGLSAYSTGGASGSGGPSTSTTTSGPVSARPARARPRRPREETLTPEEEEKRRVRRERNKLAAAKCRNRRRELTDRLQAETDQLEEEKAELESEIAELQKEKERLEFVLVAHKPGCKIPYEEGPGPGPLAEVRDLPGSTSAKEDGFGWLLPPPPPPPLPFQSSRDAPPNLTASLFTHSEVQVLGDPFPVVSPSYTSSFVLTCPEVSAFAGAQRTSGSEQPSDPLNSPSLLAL
# The depositor's hits bear a star; u = inconclusive; x = no result shown; ! = not active in a repeat. A selection: hits, their analogues and other compounds. The true share with any hit is near 2.6%.
SMILES,PvdQ inh,XiGFP reactiv,SR-BI DiI inh,rRNA inh HTS,SR-BI uptake up,dFosB activator
COCCCNc1nc(-c2ccncc2)nc2ccccc12,-3,x,75*,x,-75,-29
COc1ccc(-n2nc(C(=O)NCC(=O)Nc3cc(OC)c(OC)c(OC)c3)c3ccccc3c2=O)cc1Cl,-2,0,x,4,x,21*
Cc1sc2ncnc(N3CCCC(C)C3)c2c1C (stereo unspecified),-13,0,15,-28*,-15,-4
COc1ccc(C(=O)Nc2cccc(/C(C)=N/NC(=O)c3ccc([N+](=O)[O-])cc3)c2)cc1OC,12,x,71*,x,-71,-6
COC(=O)c1ccc(Nc2nc3ccc(C)cc3n3cnnc23)cc1,4,0,27,19,-27,-1
CC(C)(C)OC(=O)NOCC(=O)N(Cc1ccccc1)CC(O)COc1ccccc1 (stereo unspecified),14,0,16,-18*,-16,-9
O=C(c1cccc(F)c1)N1CC[C@@H]2[C@@H](CO)Nc3ccc(-c4cccc(F)c4)cc3[C@@H]21,x,0,x,-50,x,x
COc1ccc2nc(NC(=O)c3cc(C)oc3C)sc2c1,-21,x,83*,x,-83,4
CC1=C/C(=N\OS(=O)(=O)c2ccccc2)C(C(C)C)=CC1=O,-11,x,83*,x,-83,-6
O=C(Nc1ccc(N2CCCC2)cc1)c1ccc(Cl)cc1Cl,-2,0,u,7,-76,0
Cc1ccccc1/C=N/Nc1nc2ccccc2[nH]1,8,0,12,-52,-12,-3
O=C(O)Cn1c(SC2CCCCC2)nc2ccccc21,-11,x,-20,x,20,1
CCc1nn(CC(=O)NCCCN(CC)Cc2ccccc2)c(=O)c2cc3sccc3n12,-10,x,34,x,-34,-3
O=C(NCc1ccccc1)[C@@H]1CCCN1C(=O)[C@H]1CCCN1C(=O)c1ccc(OC(F)(F)F)cc1,x,1,x,3,x,x
CCN(CC)CCCNC(=O)C1CCC(=O)N(c2ccc(OC)cc2)C1c1ccc(F)cc1 (stereo unspecified),-7,x,-11,x,11,-6
CCn1cc(C(=O)NCCc2ccccc2)c(=O)c2cc(S(=O)(=O)N3CCCC3)ccc21,2,0,73*,6,-73,-20
Cc1ccc(NCC(=O)Nc2ccc(Br)cc2)cc1F,-9,0,-1,-4,1,-1
COc1cc2c3nnc(-c4ccc(F)cc4)c-3cn(Cc3cccc(F)c3)c2cc1OC,8,x,-46,x,46,38*
O=C(C[C@H]1C/C=C\CC[C@H](Cc2ccc(F)cc2)C(=O)O[C@@H](c2ccccc2)CNC1=O)N[C@@H](CO)Cc1ccccc1,-12,0,15,13,-15,u
C/C(=N\Nc1cc(C)nc(-c2ccccc2O)n1)c1ccccc1,-15,0,55,7,-55,1
COCCN(C(=O)CSCC(=O)Nc1ccc(C)cc1)c1c(N)n(CC(C)C)c(=O)[nH]c1=O,2,0,-15,14,15,4
Cc1ccc(NC(=O)CNC(=O)c2ccc(OC(F)F)cc2)cc1S(=O)(=O)N1CCCCCC1,-16,0,32,-23*,-32,-15
COC(=O)C(=Nc1ccccc1)/C(C(=O)C(=O)N(C)c1ccccc1)=C(\O)c1ccccc1,-7,0,5,-25*,-5,-2
CCOC(=O)CSc1nc2c(sc(=S)n2-c2ccc(OCC)cc2)c(=O)[nH]1,-6,0,-7,x,7,-1
CC(=O)Nc1ccc(NC(=O)C(C)OC(=O)/C(C#N)=C/c2ccc(N(C)C)cc2)cc1 (stereo unspecified),-6,0,20,12,-20,36*
SMILES,PvdQ inh,XiGFP reactiv,SR-BI DiI inh,rRNA inh HTS,SR-BI uptake up,dFosB activator
O=C(N/N=C/c1cc([N+](=O)[O-])ccc1O)C1CCCCC1,-3,0,87*,12,-87,-5
Cc1cc(Nc2ccc(Br)cc2)nc(-c2ccccc2O)n1,-17,0,75*,9,-75,13
O=C(NCCc1ccccc1)c1ccc(S(=O)(=O)N2CCCCC2)cc1,x,0,x,4,x,x
O=C(O)c1cc(-c2cccnc2)nc2ccc(Br)cc12,-16,0,-8,8,8,-11
COc1ccc(NC(=O)CSc2nc3n[nH]c(C)c3c(=N)n2-c2ccc(Cl)c(C)c2)cc1OC,-16,x,-3,x,3,44*
O=C(C[C@H]1CC[C@@H]2[C@H](COC[C@@H](O)CN2Cc2ccc(Cl)cc2)O1)NCCc1ccccc1,x,0,x,-21*!,x,x
CNC[C@@H]1OCc2ccccc2-c2c(n(C)c3ccccc23)C(=O)N([C@@H](C)CO)C[C@H]1C,x,-1,x,3,x,x
COc1cc(Cl)c(C)cc1NC(=O)CNC(=O)Cn1cnc2ccccc2c1=O,-15,x,85*,x,-85,14
FC(F)(F)c1cccc(NC(=S)N(CCCN2CCCC2)Cc2cccn2Cc2ccc(Cl)cc2)c1,0,0,-36,-42,36,45*
O=Nc1c(-c2c(O)[nH]c3cc(Br)ccc23)[nH]c2ccccc12,-32,0,118*,-17,-118,-6
CC1Cc2nc(SCC(=O)N3CCOCC3)n(C)c(=O)c2S1 (stereo unspecified),-6,0,-2,x,2,-1
COc1cccc(/C=C/C(=O)OCC(=O)c2c(N)n(C)c(=O)n(C)c2=O)c1,7,0,0,6,0,-6
COCCNC(=S)N=Nc1c(O)[nH]c2c(C)cc(C)cc12,-9,0,-6,13,6,-18
Cc1ccc2[nH]c3nc(N/N=C/c4cccc(O)c4)nnc3c2c1,-6,0,-12,7,12,21*
Nc1ccc(N2CCOCC2)c(S(=O)(=O)Nc2cc(Cl)ccc2Cl)c1,-5,0,3,-26*,-3,0
COc1cccc(S(=O)(=O)Nc2ccc3c(c2)[C@@H]2C[C@H](CC(=O)N(C)C)O[C@@H](CO)[C@@H]2O3)c1,x,0,x,-7,x,x
C/C(=N/Nc1nc(C)cc(-c2ccccc2)n1)c1ccco1,-14,x,27,x,-27,-13
O=C1C(Cc2ccccc2)Nc2ncnc(N3CCOCC3)c2N1Cc1ccc(Cl)cc1 (stereo unspecified),-5,0,17,-21*!,-17,9
